In ChEMBL document CHEMBL4706639, “Discovery of Novel Azetidine Amides as Potent Small-Molecule STAT3 Inhibitors” (J Med Chem, 2021):
pEC50, pIC50: −log10 of the molar value. The source made the active and inactive calls. The rule behind the calls is not given here.

Legend:
MDA-MB-231 [1] = assay: Antiproliferative activity against human MDA-MB-231 cells assessed as reduction in cell viability incubated for 72 hrs by CyQuant assay; assay type: functional, cell-based; conditions: MDA-MB-231, 72 h
MDA-MB-468 = assay: Antiproliferative activity against human MDA-MB-468 cells harbouring STAT3 assessed as reduction in cell viability incubated for 72 hrs by CyQuant assay; assay type: functional, cell-based; conditions: MDA-MB-468, 72 h
NIH3T3 = assay: Inhibition of oligonucleotide [32P]-labelled 5'-AGATTTCTAGGAATTCAA probe binding to STAT5 homodimer in mouse NIH3T3 nuclear extract at 10 uM preincubated for 30 mins followed by MGFe probe addition by EMSA analysis
[2] = target: T1, Signal transducer and activator of transcription 1 (Mus musculus) (UniProt P42225); assay: Inhibition of oligonucleotide [32P]-labelled 5'-AGCITCATTTCCCGTAAATCCCTA probe binding to STAT1 homodimer in mouse NIH3T3 nuclear extract at 10 uM preincubated for 30 mins followed by hSIE probe addition by EMSA analysis
T1 sequence (whole entry): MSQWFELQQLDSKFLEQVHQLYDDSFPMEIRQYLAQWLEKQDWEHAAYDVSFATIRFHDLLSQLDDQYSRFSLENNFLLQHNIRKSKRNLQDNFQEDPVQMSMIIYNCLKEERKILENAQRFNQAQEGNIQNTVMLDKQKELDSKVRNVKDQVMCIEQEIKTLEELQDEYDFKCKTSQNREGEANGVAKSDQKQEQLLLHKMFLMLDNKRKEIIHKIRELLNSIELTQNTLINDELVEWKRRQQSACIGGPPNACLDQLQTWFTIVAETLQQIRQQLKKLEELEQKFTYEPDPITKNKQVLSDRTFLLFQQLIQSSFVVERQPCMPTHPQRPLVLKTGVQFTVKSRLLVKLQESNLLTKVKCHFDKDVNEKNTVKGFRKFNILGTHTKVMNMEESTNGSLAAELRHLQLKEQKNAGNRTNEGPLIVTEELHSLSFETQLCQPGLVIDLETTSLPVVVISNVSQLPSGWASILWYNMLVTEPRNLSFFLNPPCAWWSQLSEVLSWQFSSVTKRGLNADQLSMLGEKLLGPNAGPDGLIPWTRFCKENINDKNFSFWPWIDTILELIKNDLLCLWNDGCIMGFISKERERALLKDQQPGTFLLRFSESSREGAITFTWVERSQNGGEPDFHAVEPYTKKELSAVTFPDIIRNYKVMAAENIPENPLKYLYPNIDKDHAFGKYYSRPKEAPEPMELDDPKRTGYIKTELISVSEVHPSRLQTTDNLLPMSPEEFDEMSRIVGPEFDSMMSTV

MCF-10A = assay: Cytotoxicity against human MCF-10A cells assessed as reduction in cell viability incubated for 72 hrs by CyQuant assay; assay type: cell-based
MCF7 = assay: Antiproliferative activity against human MCF7 cells assessed as reduction in cell viability incubated for 72 hrs by CyQuant assay; assay type: functional, cell-based; conditions: MCF7, 72 h
[3] = target: Signal transducer and activator of transcription 3 (Mus musculus, UniProt P42227); assay: Inhibition of oligonucleotide [32P]-labelled 5'-AGCITCATTTCCCGTAAATCCCTA probe binding to STAT3 SH2 domain in mouse NIH3T3/v-Src nuclear extract preincubated for 30 mins followed by hSIE probe addition by EMSA analysis; assay type: subcellular, Nucleus
Sequence of Signal transducer and activator of transcription 3 (P42227 whole entry, the tested form may be a part): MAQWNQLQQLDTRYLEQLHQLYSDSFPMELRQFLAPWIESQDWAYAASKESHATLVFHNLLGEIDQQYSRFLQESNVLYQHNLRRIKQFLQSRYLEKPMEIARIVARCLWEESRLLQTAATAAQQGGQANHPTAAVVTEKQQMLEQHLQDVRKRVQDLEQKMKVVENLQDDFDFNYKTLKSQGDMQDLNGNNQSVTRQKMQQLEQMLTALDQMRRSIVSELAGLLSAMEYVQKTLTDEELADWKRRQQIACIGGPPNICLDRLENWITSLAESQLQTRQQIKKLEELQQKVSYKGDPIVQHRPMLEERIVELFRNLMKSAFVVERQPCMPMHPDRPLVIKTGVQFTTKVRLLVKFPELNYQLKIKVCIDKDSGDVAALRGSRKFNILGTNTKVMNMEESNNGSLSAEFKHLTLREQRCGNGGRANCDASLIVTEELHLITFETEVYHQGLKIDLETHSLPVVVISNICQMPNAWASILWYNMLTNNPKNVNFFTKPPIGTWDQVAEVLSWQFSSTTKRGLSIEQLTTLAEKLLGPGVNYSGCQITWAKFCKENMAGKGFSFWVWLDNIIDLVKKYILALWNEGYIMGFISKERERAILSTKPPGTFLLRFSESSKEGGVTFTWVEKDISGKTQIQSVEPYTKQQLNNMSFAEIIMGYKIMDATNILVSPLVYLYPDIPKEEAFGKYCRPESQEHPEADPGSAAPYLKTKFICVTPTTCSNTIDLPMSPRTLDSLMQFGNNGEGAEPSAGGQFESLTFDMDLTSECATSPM

MDA-MB-231 [4] = assay: Antiproliferative activity against human MDA-MB-231 cells harbouring STAT3 assessed as reduction in cell viability at upto 10 uM incubated for 72 hrs by CyQuant assay; assay type: functional, cell-based; conditions: MDA-MB-231, 72 h
MDA-MB-231 [5] = assay: Anticlonogenic activity against human MDA-MB-231 cells assessed as inhibition of colony formation at 0.5 to 1 uM incubated for 4 hrs by crystal violet staining based assay; assay type: functional, cell-based; conditions: dose 0.5-1 µM
Method in brief: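 MDA-MB-231 cells seeded as single-cell cultures (250 cells per well), treated once the next day with compound at 0–1 μM and grown until large colonies were visible. Colonies stained with crystal violet for 4 h and photographed. Three independent determinations.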

pEC50 (MDA-MB-231 [1])	pEC50 (MDA-MB-468)	pEC50 (MCF7)	Structure (SMILES)	pEC50 (MCF-10A)	other results
5.24	5.38	–	O=C(NO)c1ccc(N(Cc2ccc(C3CCCCC3)cn2)C(=O)[C@H]2CCN2S(=O)(=O)c2c(F)c(F)c(F)c(F)c2F)c(F)c1	–	–
5.70	–	–	COC(=O)c1ccc(N(Cc2ccc(C3CCCCC3)nc2)C(=O)[C@H]2CCN2S(=O)(=O)c2c(F)c(F)c(F)c(F)c2F)cc1O	–	–
–	–	–	O=C(O)c1ccc(N(Cc2ccc(C3CCCCC3)nc2)C(=O)[C@H]2CCN2S(=O)(=O)c2c(F)c(F)c(F)c(F)c2F)cc1O	–	inhibition (NIH3T3): Active; inhibition [2]: Active
5.54	5.59	5.34	NC(=O)c1ccc(N(Cc2ccc(C3CCCCC3)cn2)C(=O)[C@H]2CCN2S(=O)(=O)c2c(F)c(F)c(F)c(F)c2F)cc1O	5.14	–
5.18	5.29	–	O=C([C@H]1CCN1S(=O)(=O)c1c(F)c(F)c(F)c(F)c1F)N(Cc1ccc(C2CCCCC2)cn1)c1ccc2nn[nH]c2c1	–	–
5.28	5.29	–	O=C(NO)c1ccc(N(Cc2cnc(C3CCCCC3)cn2)C(=O)[C@H]2CCN2S(=O)(=O)c2c(F)c(F)c(F)c(F)c2F)cc1O	–	–
5.40	5.68	< 5.00	O=C(NO)c1ccc(N(Cc2ccc(C3CCOCC3)cc2)C(=O)[C@H]2CCN2S(=O)(=O)c2c(F)c(F)c(F)c(F)c2F)cc1	5.37	–
–	–	–	O=C(O)c1coc(N(Cc2ccc(C3CCCCC3)cc2)C(=O)[C@H]2CCN2S(=O)(=O)c2c(F)c(F)c(F)c(F)c2F)n1	–	pIC50 [3]: < 5.30
5.85	5.42	5.21	O=C([C@H]1CCN1S(=O)(=O)c1c(F)c(F)c(F)c(F)c1F)N(Cc1ccc(C2CCCCC2)cc1)c1ccc2c(=O)[nH]ccc2c1	5.28	–
5.74	–	–	COC(=O)c1ccc(N(Cc2ccc(C3CCCCC3)cn2)C(=O)[C@H]2CCN2S(=O)(=O)c2c(F)c(F)c(F)c(F)c2F)cc1O	–	–
5.32	–	–	O=C([C@H]1CCN1S(=O)(=O)c1c(F)c(F)c(F)c(F)c1F)N(Cc1cnc(C2CCCCC2)cn1)c1ccc2c(=O)[nH]ncc2c1	–	–
5.17	5.41	–	CONC(=O)c1ccc(N(Cc2ccc(C3CCCCC3)cn2)C(=O)[C@H]2CCN2S(=O)(=O)c2c(F)c(F)c(F)c(F)c2F)cc1O	–	–
5.48	5.82	5.44	O=C([C@H]1CCN1S(=O)(=O)c1c(F)c(F)c(F)c(F)c1F)N(Cc1ccc(C2CCCCC2)cn1)c1ccc2c(=O)[nH]cnc2c1	5.40	–
5.64	5.49	5.32	O=C([C@H]1CCN1S(=O)(=O)c1c(F)c(F)c(F)c(F)c1F)N(Cc1ccc(C2CCCCC2)cn1)c1cc2[nH]ncc2cc1F	5.31	–
5.92	5.70	5.66	O=C([C@H]1CCN1S(=O)(=O)c1c(F)c(F)c(F)c(F)c1F)N(Cc1ccc(C2CCCCC2)cn1)c1ccc2c(=O)[nH]ccc2c1	5.57	–
5.51	5.74	5.14	O=C(NO)c1ccc(N(Cc2ccc(C3CCCC3)cc2)C(=O)[C@H]2CCN2S(=O)(=O)c2c(F)c(F)c(F)c(F)c2F)cc1	5.14	–
5.64	–	5.55	Cn1ccc2cc(N(Cc3ccc(C4CCCCC4)cn3)C(=O)[C@H]3CCN3S(=O)(=O)c3c(F)c(F)c(F)c(F)c3F)ccc2c1=O	5.36	–
5.29	–	–	O=C(NO)c1cc(F)c(N(Cc2ccc(C3CCOCC3)cc2)C(=O)[C@H]2CCN2S(=O)(=O)c2c(F)c(F)c(F)c(F)c2F)cc1O	–	–
5.68	5.64	–	O=C([C@H]1CCN1S(=O)(=O)c1c(F)c(F)c(F)c(F)c1F)N(Cc1cnc(C2CCCCC2)cn1)c1ccc2nn[nH]c2c1	–	–

pEC50 (MDA-MB-231 [1])	pEC50 (MDA-MB-468)	pEC50 (MCF7)	Structure (SMILES)	pEC50 (MCF-10A)	other results
5.70	5.70	5.34	O=C([C@H]1CCN1S(=O)(=O)c1c(F)c(F)c(F)c(F)c1F)N(Cc1cnc(C2CCCCC2)cn1)c1cc2[nH]ncc2cc1F	5.49	–
–	–	4.86	COc1ccc(S(=O)(=O)Nc2cc(-c3c(O)ccc4ccccc34)c(O)c3ccccc23)cc1 [C-188-9]	–	pEC50 (MDA-MB-231 [4]): 4.59
5.70	–	–	O=C1NCc2cc(N(Cc3ccc(C4CCCCC4)cn3)C(=O)[C@H]3CCN3S(=O)(=O)c3c(F)c(F)c(F)c(F)c3F)ccc21	–	–
–	5.80	5.24	COC(=O)c1ccc(N(Cc2cnc(C3CCCCC3)cn2)C(=O)[C@H]2CCN2S(=O)(=O)c2c(F)c(F)c(F)c(F)c2F)cc1O	5.42	inhibition (MDA-MB-231 [5]): Active; pIC50 [3]: 5.12
5.30	–	5.17	O=C(NO)c1ccc(N(Cc2ccc(C3CCCCC3)cc2)C(=O)[C@H]2CCN2S(=O)(=O)c2c(F)c(F)c(F)c(F)c2F)cc1	5.10	–
–	–	–	O=C(NO)c1ccc(N(Cc2ccc(C3CCCCC3)cc2)C(=O)[C@H]2CCN2S(=O)(=O)c2c(F)c(F)c(F)c(F)c2F)c(F)c1	–	inhibition (NIH3T3): Active; inhibition [2]: Active
5.80	5.96	5.35	O=C([C@H]1CCN1S(=O)(=O)c1c(F)c(F)c(F)c(F)c1F)N(Cc1ccc(C2CCCCC2)cc1)c1ccc2c(=O)[nH]ncc2c1	5.34	–
–	–	–	O=C(O)c1ccc(N(Cc2ccc(C3CCOCC3)cc2)C(=O)[C@H]2CCN2S(=O)(=O)c2c(F)c(F)c(F)c(F)c2F)cc1O	–	inhibition (NIH3T3): Active; inhibition [2]: Active
5.38	–	–	O=C([C@H]1CCN1S(=O)(=O)c1c(F)c(F)c(F)c(F)c1F)N(Cc1cnc(C2CCCCC2)cn1)c1ccc2c(=O)[nH]cnc2c1	–	–
5.68	5.66	5.49	Cn1cnc2cc(N(Cc3ccc(C4CCCCC4)cn3)C(=O)[C@H]3CCN3S(=O)(=O)c3c(F)c(F)c(F)c(F)c3F)ccc2c1=O	5.33	–
–	–	–	O=C(O)c1ccc(N(Cc2ccc(C3CCCC3)cc2)C(=O)[C@H]2CCN2S(=O)(=O)c2c(F)c(F)c(F)c(F)c2F)cc1O	–	inhibition (NIH3T3): Active; inhibition [2]: Active
–	–	–	O=C(O)c1ccc(N(Cc2ccc(C3CCOCC3)nc2)C(=O)[C@H]2CCN2S(=O)(=O)c2c(F)c(F)c(F)c(F)c2F)cc1O	–	inhibition (NIH3T3): Active; inhibition [2]: Active
5.62	–	5.03	O=C([C@H]1CCN1S(=O)(=O)c1c(F)c(F)c(F)c(F)c1F)N(Cc1ccc(C2CCCCC2)cc1)c1cc2[nH]ncc2cc1F	5.09	–
5.29	5.19	5.01	O=C(NO)c1ccc(N(Cc2ccc(C3CCCCC3)cc2)C(=O)[C@H]2CCN2S(=O)(=O)c2c(F)c(F)c(F)c(F)c2F)cc1O	5.12	inhibition (NIH3T3): Active; inhibition [2]: Active
–	5.21	–	O=C(NO)c1ccc(N(Cc2ccc(C3CCCCC3)cn2)C(=O)[C@H]2CCN2S(=O)(=O)c2c(F)c(F)c(F)c(F)c2F)cc1O	–	–
–	–	–	O=C(O)c1cc(F)c(N(Cc2ccc(C3CCCCC3)cc2)C(=O)[C@H]2CCN2S(=O)(=O)c2c(F)c(F)c(F)c(F)c2F)cc1O	–	inhibition (NIH3T3): Active; inhibition [2]: Active
–	–	–	O=C(O)c1ccc(N(Cc2ccc(C3CCCCC3)cn2)C(=O)[C@H]2CCN2S(=O)(=O)c2c(F)c(F)c(F)c(F)c2F)cn1	–	pIC50 [3]: < 5.70
5.70	–	–	O=C1NCc2cc(N(Cc3ccc(C4CCCCC4)cn3)C(=O)[C@H]3CCN3S(=O)(=O)c3c(F)c(F)c(F)c(F)c3F)c(F)cc21	–	–

Structure (SMILES)	pEC50 (MDA-MB-231 [1])	pEC50 (MDA-MB-468)	pEC50 (MCF7)	pEC50 (MCF-10A)	other results
COC(=O)c1ccc(N(Cc2ccc(C3CCCCC3)cc2)C(=O)[C@H]2CCN2S(=O)(=O)c2c(F)c(F)c(F)c(F)c2F)c(F)c1	5.36	–	–	–	inhibition (NIH3T3): Active; inhibition [2]: Active; pIC50 [3]: < 5.40
COC(=O)c1ccc(N(Cc2ccc(C3CCCCC3)cc2)C(=O)[C@H]2CCN2S(=O)(=O)c2c(F)c(F)c(F)c(F)c2F)cc1O	5.57	–	–	–	inhibition (NIH3T3): Active; inhibition [2]: Active; pIC50 [3]: < 5.40
